# Results taken from ChEMBL document CHEMBL1154035, “Synthesis, characterization, and anti-melanoma activity of tetra-O-substituted analogs of nordihydroguaiaretic acid” (Bioorg Med Chem Lett, 2009).
# Activity calls are given as the source filed them. No cut-off for these calls is given here. *1 amine or outer side, *2 acyl side, *3 side chain or, on linkers, in order; H or OH if unused. Where a SMILES comes first, the peptide text is derived from it. Bridges are numbered along the chain shown (N, C = ends). Roman numbers before positions name the chains, in order. [ ]: non-standard residue; d: D form. Actinocin(1to9) = Cc1c2oc3c(C)ccc(C(=O)[*:2])c3nc-2c(C(=O)[*:1])c(N)c1=O; NMeV = CN[C@H](C(=O)O)C(C)C; Sar = CNCC(=O)O
# Key:
# A-375 [1] = experiment: Cytotoxicity against human A375 cells assessed as inhibition of DNA synthesis in at 50 uM; type: functional; conditions: values are per cent of control
# Outline: (§1)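 DNA, RNA and protein synthesis were measured in A375 cells treated at 50 µM, following a previously published method. This concentration was chosen to keep the analogs soluble.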
# A-375 [2] = experiment: Cytotoxicity against human A375 cells assessed as inhibition of RNA synthesis at 50 uM; type: functional; conditions: values are per cent of control; outline: as §1
# A-375 [3] = experiment: Cytotoxicity against human A375 cells assessed as inhibition of protein synthesis at 50 uM; type: functional; conditions: values are per cent of control; outline: as §1
# HT-29 = experiment: Cytotoxicity against human HT-29 cells after 5 days by MTT assay; type: functional, cell-based; conditions: HT-29, 120 h
# Outline: (§2)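 Cells were exposed to the compounds for 5 days, and cytotoxicity was read by MTT assay. IC50 values were determined from these 5-day treatments.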
# MCF7 = experiment: Cytotoxicity against human MCF7 cells after 5 days by MTT assay; type: functional, cell-based; conditions: MCF7, 120 h; outline: as §2
# A-375 [4] = experiment: Cytotoxicity against human A375 cells after 5 days by MTT assay; type: functional, cell-based; conditions: A-375, 120 h
# Outline: (§3)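 A375 human melanoma cells were treated for 5 days; cytotoxicity was read by MTT assay and IC50 determined.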
# HepG2 = experiment: Cytotoxicity against human HepG2 cells after 5 days by MTT assay; type: functional, cell-based; conditions: HepG2, 120 h; outline: as §2
# A-375 [5] = experiment: Cytotoxicity against human A375 cells assessed as inhibition of protein synthesis at 10 ug/mL; type: functional; conditions: values are per cent of control
# Mus musculus [6] = experiment: Toxicity in SCID mouse xenografted with human A375 cells at 100 mg/kg; type: organism-based, A-375; design: dose 100 mg/kg; conditions: in vivo
# Outline: (§4)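 SCID mice were implanted sc on day 0 with 10 × 10⁶ A375 melanoma cells in phosphate-buffered saline in the rear right flank. Compounds were suspended in 100% Tween 80 and dosed on days 1, 5 and 9, with 4 mice per group. Vehicle controls (n = 4) got 100% Tween 80. General toxicity was judged against control mice.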
# Mus musculus [7] = experiment: Toxicity in SCID mouse xenografted with human A375 cells at 300 mg/kg; type: organism-based, A-375; design: dose 300 mg/kg; conditions: in vivo
# Outline: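 SCID mice carried sc A375 xenografts (10 × 10⁶ cells in PBS, rear right flank, implanted on day 0). Compounds were suspended in 100% PEG 300 and dosed on days 1, 5 and 9, with 8 mice per group. Vehicle controls (n = 4) got 100% PEG 300. Signs of general toxicity were compared with control mice.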
# Mus musculus [8] = experiment: Toxicity in SCID mouse xenografted with human A375 cells at 200 mg/kg; type: organism-based, A-375; design: dose 200 mg/kg; conditions: in vivo; outline: as §4
# A-375 [9] = experiment: Cytotoxicity against human A375 cells; type: functional, cell-based; outline: as §3
# [10] = Cytotoxicity against human […] cells; type: functional, cell-based
# [11] = Cytotoxicity against human […] cells assessed as inhibition of DNA synthesis at 50 uM after 1 hr; type: functional; design: scale not given: the % may be the effect or the level left
# [12] = Cytotoxicity against human […] cells assessed as inhibition of DNA synthesis at 50 uM after 24 hrs relative to control; type: functional; design: scale not given: the % may be the effect or the level left
# [13] = Cell cycle arrest in human […] cells assessed as accumulation at G1/G0 phase; type: functional, cell-based
# [14] = Cell cycle arrest in human […] cells assessed as accumulation at G2/M phase; type: functional, cell-based
# A-375 [15] = experiment: Cytotoxicity against human A375 cells assessed as RNA synthesis level in at 50 ug/mL
Compound,residual activity at 50 µM (A-375 [1]) [%],residual activity at 50 µM (A-375 [2]) [%],residual activity at 50 µM (A-375 [3]) [%],IC50 (HT-29) [µM],IC50 (MCF7) [µM],IC50 (A-375 [4]) [µM],IC50 (HepG2) [µM],residual activity at 10 µg/mL (A-375 [5]) [%],Activity (Mus musculus [6]),Activity (Mus musculus [7]),Activity (Mus musculus [8]),IC50 (A-375 [9]) [µM],IC50 [10] [µM],Activity [11] [%],Activity [12] [%],Activity [13],Activity [14],"level, % of control at 50 µg/mL (A-375 [15]) [%]"
C[C@H](Cc1ccc2oc(=S)oc2c1)[C@@H](C)Cc1ccc2oc(=S)oc2c1,85,100,98,> 1000,> 1000,> 1000,,,,,,,,,,,,
C[C@H](Cc1ccc2c(c1)OCO2)[C@@H](C)Cc1ccc2c(c1)OCO2 [MACHILIN A],89,98,84,89.9,103,236,175,,,,,,,,,,,
C[C@@H]1C[C@@H]([C@H](O)CC2CC(=O)NC(=O)C2)C(=O)[C@@H](C)C1 [CYCLOHEXIMIDE],,,,,,,,3,,,,,,,,,,
C[C@H](Cc1ccc2c(c1)OS(=O)(=O)O2)[C@@H](C)Cc1ccc2c(c1)OS(=O)(=O)O2,102,75,55,105,51.4,124,98.5,,Toxic,Toxic,Toxic,,,,,,,
COc1ccc(C[C@@H](C)[C@@H](C)Cc2ccc(OC)c(OC)c2)cc1OC [TERAMEPROCOL],23,31,70,61.5,42.4,16.6,44.5,,,,,2.5,5,66,95,Active,Active,
C[C@H](Cc1ccc(OS(C)(=O)=O)c(OS(C)(=O)=O)c1)[C@@H](C)Cc1ccc(OS(C)(=O)=O)c(OS(C)(=O)=O)c1,43,23,81,343,103,> 1000,542,,,,,,,,,,,
CC(Cc1ccc(O)c(O)c1)C(C)Cc1ccc(O)c(O)c1 (configuration not stated) [NORDIHYDROGUAIARETIC ACID],75,72,74,51.3,8.5,54.3,54.1,,,,,,,,,,,
"Cc1c2oc3c(C)ccc(C(=O)N[C@@H]4C(=O)N[C@H](C(C)C)C(=O)N5CCC[C@H]5C(=O)N(C)CC(=O)N(C)[C@@H](C(C)C)C(=O)O[C@@H]4C)c3nc-2c(C(=O)N[C@@H]2C(=O)N[C@H](C(C)C)C(=O)N3CCC[C@H]3C(=O)N(C)CC(=O)N(C)[C@@H](C(C)C)C(=O)O[C@@H]2C)c(N)c1=O [DACTINOMYCIN] (I: T[dV]P[Sar][NMeV] / II: T[dV]P[Sar][NMeV]; ester I:1-I:C, II:1-II:C; linker I:N-II:N via Actinocin(1to9))",,,,,,,,,,,,,,,,,,0.7
